Eight compounds from ChEMBL document CHEMBL4270585, “Novel selenadiazole derivatives as selective antitumor and radical scavenging agents” (Eur J Med Chem, 2018) can be followed below.

Holding throughout (assay type): functional
Test [1] relates to CCRF-CEM. In words: Growth inhibition of human CCRF-CEM cells assessed as cell growth at 10 uM after 72 hrs by MTT assay relative to control. Conditions: read-out: Activity. The method, boiled down: (§1)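 MTT colorimetric microassay after 72 h treatment at 100 µM and 10 µM. Output is percentage of cell growth ± SEM from at least 3 independent experiments, each run in quadruplicate.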
Background: Formazan colour is commonly taken as a measure of viable cells.

The subject of test [2] is Calu-1. In words: Growth inhibition of human HTB-54 cells assessed as cell growth at 10 uM after 72 hrs by MTT assay relative to control. The settings on record: Calu-1, 72 h, read-out: Activity. The essentials:
as §1

Test [3] relates to HT-29. In words: Growth inhibition of human HT-29 cells assessed as cell growth at 100 uM after 72 hrs by MTT assay relative to control. The settings on record: HT-29, 72 h, read-out: Activity. The essentials: as §1
The test system of test [4] is HT-29. In words: Growth inhibition of human HT-29 cells assessed as cell growth at 10 uM after 72 hrs by MTT assay relative to control. The settings on record: HT-29, 72 h, read-out: Activity. The method, boiled down:
as §1

For test [5], the system named is MCF7. In words: Growth inhibition of human MCF7 cells assessed as cell growth at 10 uM after 72 hrs by MTT assay relative to control. The settings on record: MCF7, 72 h, read-out: Activity. The method, boiled down: as §1
The test system of test [6] is PC-3. In words: Growth inhibition of human PC3 cells assessed as cell growth at 10 uM after 72 hrs by MTT assay relative to control. Conditions: PC-3, 72 h, read-out: Activity. The essentials: as §1
Test [7] deals with PC-3. In words: Growth inhibition of human PC3 cells assessed as cell growth at 100 uM after 72 hrs by MTT assay relative to control. Conditions: PC-3, 72 h, read-out: Activity. The method, boiled down: as §1
For test [8], the system named is CCRF-CEM. In words: Growth inhibition of human CCRF-CEM cells assessed as cell growth at 100 uM after 72 hrs by MTT assay relative to control. Conditions: read-out: Activity. The method, boiled down:
as §1

The test system of test [9] is Calu-1. In words: Growth inhibition of human HTB-54 cells assessed as cell growth at 100 uM after 72 hrs by MTT assay relative to control. The settings on record: Calu-1, 72 h, read-out: Activity. The method, boiled down:
as §1

Test [10] deals with MCF7. In words: Growth inhibition of human MCF7 cells assessed as cell growth at 100 uM after 72 hrs by MTT assay relative to control. Conditions: MCF7, 72 h, read-out: Activity. The essentials: as §1

With `O=C(Nc1ccc(N2CCOCC2)cc1)c1ccc2n[se]nc2c1`, the growth at 10 µM is 109% in test [1]; 75.4% in [2]; 77.3% in test [4]; 73.1% in test [5]; 83.8% in test [6]. Further, the growth at 100 µM in [3] came to 15.2%; in [7], 46.5%; in test [8], 74.9%; in [9], 47.3%; in test [10], 12.9%.

In the case of `O=C(Nc1ccc([N+](=O)[O-])cc1)c1ccc2n[se]nc2c1`, the growth at 10 µM was 96.3% in [1]; 148% in [2]; 101% in test [4]; 63.8% in test [5]; 113% in [6]. Also, the growth at 100 µM was determined as 78.8% in [3]; 58.8% in test [7]; 70.5% in test [8]; 108% in [9]; 5.6% in test [10].

Regarding `O=C(NCCCCO)c1ccc2n[se]nc2c1`, the growth at 10 µM in [1] came to 104%; in [2], 88.9%; in test [4] it was 91.8%; in test [5], 64.8%; in [6], 104%. The growth at 100 µM in [3] was 50.4%; in [7], 50.6%; in [8], 62.4%; in [9] it was 44.9%; in test [10], -1.3%.

Take `O=C(NCCc1ccccc1)c1ccc2n[se]nc2c1`: the growth at 10 µM in test [1] came out at 105%; in [2] it was 134%; in test [4], 101%; in test [5] it was 54.1%; in [6], 107%. Further, the growth at 100 µM was 38.3% in test [3]; 18.2% in [7]; 37.3% in test [8]; 16.5% in test [9]; -20.2% in test [10].

On to `O=C(Nc1ccncc1)c1ccc2n[se]nc2c1`, for which the growth at 10 µM was found to be 106% in test [1]; 113% in [2]; 83.7% in [4]; 93.5% in [5]; 122% in test [6]. Moreover, the growth at 100 µM in [3] worked out at 58.3%; in [7] it was 64.7%; in [8] it was 68.6%; in test [9], 79.6%; in test [10] it was 50.1%.

For the compound `O=C(Nc1cccs1)c1ccc2n[se]nc2c1`, the growth at 10 µM in test [1] was 105%; in test [2], 99.1%; in [4] it was 89.4%; in test [5], 62.1%; in test [6], 121%. Moreover, the growth at 100 µM in [3] stood at 39.7%; in test [7], 38.8%; in test [8], 70.8%; in test [9], 34.4%; in test [10] it was 4.6%.

In the case of `CCNC(=O)c1ccc2n[se]nc2c1`, the growth at 10 µM in test [1] worked out at 97.8%; in test [2], 85.4%; in test [4], 86.7%; in test [5], 95.1%; in [6], 101%. Further, the growth at 100 µM in test [3] worked out at 57.8%; in test [7], 54.5%; in test [8], 24.9%; in test [9], 48.1%; in [10], 25.9%.

As for `O=C(NC1CCCCC1)c1ccc2n[se]nc2c1`, the growth at 10 µM came out at 82.7% in test [1]; 56.1% in test [2]; 61.4% in test [4]; 54.3% in test [5]; 102% in [6]. Also, the growth at 100 µM in [3] was determined as 23.2%; in test [7], 27.1%; in test [8], 44.6%; in test [9], 35.3%; in [10], 21.2%.
